According to ChEMBL document CHEMBL1148280, “Design, synthesis, structural studies, biological evaluation, and computational simulations of novel potent AT(1) angiotensin II receptor antagonists based on the 4-phenylquinoline structure” (J Med Chem, 2004):

molecular target: T1, Type-1 angiotensin II receptor B (Rattus norvegicus, UniProt P29089); assay: Binding affinity for rat angiotensin II receptor, type 1; details: not given
T1 sequence (P29089 whole entry): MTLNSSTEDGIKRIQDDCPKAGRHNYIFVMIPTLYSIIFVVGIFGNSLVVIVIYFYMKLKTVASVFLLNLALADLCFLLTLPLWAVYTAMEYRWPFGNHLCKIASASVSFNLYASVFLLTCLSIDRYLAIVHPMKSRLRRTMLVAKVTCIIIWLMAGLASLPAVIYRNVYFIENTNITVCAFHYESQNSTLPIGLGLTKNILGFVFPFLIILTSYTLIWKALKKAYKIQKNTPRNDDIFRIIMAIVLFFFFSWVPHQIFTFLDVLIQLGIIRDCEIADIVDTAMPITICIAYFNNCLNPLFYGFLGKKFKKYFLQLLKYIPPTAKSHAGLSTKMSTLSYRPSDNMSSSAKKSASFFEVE

Going from `CCCCC(=O)N(Cc1ccc(-c2ccccc2-c2nnn[nH]2)cc1)[C@H](C(=O)O)C(C)C` to `CCCCc1nc(CCCC)n(Cc2ccc(-c3ccccc3-c3nnn[nH]3)cc2)n1`, the IC50 rises from 1.9 nM to 5.6 nM (2.9-fold).

`CCCc1nc2c(C)ccnc2n1Cc1ccc(-c2ccccc2-c2nn[nH]n2)cc1` and `CCCc1nc2c(C)cc(C)nc2n1Cc1ccc(-c2ccccc2-c2nn[nH]n2)cc1` are within 1.5-fold of each other in IC50: 1 nM for the first, 0.8 nM for the second.

Going from `CCCNc1nc2ccccc2c(-c2ccc(Cn3c(CC)nc4c(C)cc(C)nc43)cc2)c1C(=O)O` to `CCc1nc2c(C)cc(C)nc2n1Cc1ccc(-c2c(C(=O)O)c(NC)nc3ccccc23)cc1`, the IC50 falls from 66 nM to 13 nM (5.1-fold). The second is the more potent here.

Compared with `CCc1nc2c(C)cc(C)nc2n1Cc1ccc(-c2c(CC(=O)O)cnc3ccccc23)cc1`, `CCc1nc2c(C)cc(C)nc2n1Cc1ccc(-c2c(C(=O)O)cnc3ccccc23)cc1` is 34-fold lower in IC50: 576 nM for the first, 17 nM for the second.

Going from `CCCc1nc2c(C)cc(C)nc2n1Cc1ccc(-c2c(C(=O)O)c(Cl)nc3ccccc23)cc1` to `CCCc1nc2c(C)cc(C)nc2n1Cc1ccc(-c2c(C(=O)O)c(O)nc3ccccc23)cc1`, the IC50 rises from 7.7 nM to 261 nM (34-fold). The first is the more potent here.

Compared with `CCCCc1nc2c(C)cc(C)nc2n1Cc1ccc(-c2c(C(=O)O)c(N)nc3ccccc23)cc1`, `CCCc1nc2c(C)cc(C)nc2n1Cc1ccc(-c2c(C(=O)O)c(N)nc3ccccc23)cc1` is 3.1-fold lower in IC50: 13 nM for the first, 4.2 nM for the second. The second is the more potent here.

Compared with `CCCc1nc2c(C)cc(C)nc2n1Cc1ccc(-c2c(-c3nn[nH]n3)cnc3ccccc23)cc1`, `CCc1nc2c(C)cc(C)nc2n1Cc1ccc(-c2c(-c3nnn[nH]3)cnc3ccccc23)cc1` is 1.7-fold lower in IC50: 12 nM for the first, 6.9 nM for the second.

Compared with `CCCCc1nc2c(C)cc(C)nc2n1Cc1ccc(-c2c(C(=O)O)cnc3ccccc23)cc1`, `CCCc1nc2c(C)cc(C)nc2n1Cc1ccc(-c2c(C(=O)O)c(C)nc3ccccc23)cc1` is 4.6-fold lower in IC50: 41 nM for the first, 9 nM for the second. The second is the more potent here.

First: CCc1nc2c(C)cc(C)nc2n1Cc1ccc(-c2c(CC(=O)O)c(Cl)nc3ccccc23)cc1
Second: CCc1nc2c(C)cc(C)nc2n1Cc1ccc(-c2c(C(=O)O)c(N)nc3ccccc23)cc1
The IC50 of the first is 17-fold higher: 215 nM for the first, 13 nM for the second.

Compared with `CCCc1nc2c(C)ccnc2n1Cc1ccc(-c2ccncc2-c2nnn[nH]2)cc1`, `CCCc1nc2c(C)ccnc2n1Cc1ccc(-c2cccnc2-c2nn[nH]n2)cc1` is 15-fold higher in IC50: 4 nM for the first, 60 nM for the second. The first is the more potent here.

Going from `CCc1nc2c(C)cc(C)nc2n1Cc1ccc(-c2c(C(=O)O)ccc3ccccc23)cc1` to `CCc1nc2c(C)cc(C)nc2n1Cc1ccc(-c2c(C(=O)O)c(OC)nc3ccccc23)cc1`, the IC50 rises from 33 nM to 74 nM (2.2-fold). The first is the more potent here.

First: CCCc1nc2c(C)cc(C)nc2n1Cc1ccc(-c2c(C(=O)NS(=O)(=O)c3ccc([N+](=O)[O-])cc3)cnc3ccccc23)cc1
Second: CCc1nc2c(C)cc(C)nc2n1Cc1ccc(-c2c(C(=O)O)c(N(C)C)nc3ccccc23)cc1
The IC50 of the first is 3.7-fold higher: 106 nM for the first, 29 nM for the second. The second is the more potent here.

Going from `CCCN(CCC)c1nc2ccccc2c(-c2ccc(Cn3c(CC)nc4c(C)cc(C)nc43)cc2)c1C(=O)O` to `CCc1nc2c(C)cc(C)nc2n1Cc1ccc(-c2c(C(=O)O)c(=O)n(C)c3ccccc23)cc1`, the IC50 falls from 492 nM to 326 nM (1.5-fold). The second is the more potent here.

`CCCCc1nc(CCCC)n(Cc2ccc(-c3ncccc3-c3nnn[nH]3)cc2)n1` and `CCCCc1nc(CCCC)n(Cc2ccc(-c3cccnc3-c3nnn[nH]3)cc2)n1` are within 1.5-fold of each other in IC50: 98 nM for the first, 110 nM for the second.

Compared with `CCc1nc2c(C)cc(C)nc2n1Cc1ccc(-c2ncccc2-c2nn[nH]n2)cc1`, `CCc1nc2c(C)cc(C)nc2n1Cc1ccc(-c2ncccc2C(=O)O)cc1` is 46-fold higher in IC50: 18 nM for the first, 819 nM for the second. The first is the more potent here.

First: CCc1nc2c(C)cc(C)nc2n1Cc1ccc(-c2c(C(=O)O)c3nnnn3c3ccccc23)cc1
Second: CCc1nc2c(C)cc(C)nc2n1Cc1ccc(-c2ccccc2-c2nnn[nH]2)cc1 [L-158809]
The IC50 of the first is 130-fold higher: 52 nM for the first, 0.4 nM for the second.

Going from `CCCCc1nc(CCCC)n(Cc2ccc(-c3cnccc3-c3nnn[nH]3)cc2)n1` to `CCCCc1nc(CCCC)n(Cc2ccc(-c3ccncc3-c3nnn[nH]3)cc2)n1`, the IC50 rises from 150 nM to 250 nM (1.7-fold). The first is the more potent here.

species on record: Oryctolagus cuniculus; assay: Inhibition of angiotensin II induced contraction in rabbit aortic strips after 120 minutes contact with the compound; type: functional; details: Aorta, 2 h
Summary of the method: (§1)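 Rabbit aortic strips under 2 g resting tension, isometric recording, equilibrated 1 h. A cumulative Ang II concentration–response curve was run first, then a 30 min washout. Antagonist or vehicle was added at several concentrations before a submaximal (70–80%) Ang II challenge; contact time differed by line. Percent inhibition was regressed to give IC50 with P = 0.05 fiducial limits.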

Going from `CCc1nc2c(C)cc(C)nc2n1Cc1ccc(-c2c(-c3nnn[nH]3)cnc3ccccc23)cc1` to `CCc1nc2c(C)cc(C)nc2n1Cc1ccc(-c2c(C(=O)O)c(=O)n(C)c3ccccc23)cc1`, the IC50 rises from 2 nM to 170 nM (85-fold).

species on record: Oryctolagus cuniculus; assay: Inhibition of angiotensin II induced contraction in rabbit aortic strips after 60 minutes contact with the compound; type: functional; details: Aorta, 1 h; summary of the method: as §1

Compared with `CCCc1nc2c(C)cc(C)nc2n1Cc1ccc(-c2c(C(=O)O)c(C)nc3ccccc23)cc1`, `CCCc1nc2c(C)cc(C)nc2n1Cc1ccc(-c2c(C(=O)O)c(N)nc3ccccc23)cc1` is 3.9-fold lower in IC50: 13 nM for the first, 3.3 nM for the second.

First: CCc1nc2c(C)cc(C)nc2n1Cc1ccc(-c2c(-c3nnn[nH]3)cnc3ccccc23)cc1
Second: CCCCc1nc(Cl)c(CO)n1Cc1ccc(-c2ccccc2-c2nnn[nH]2)cc1 [LOSARTAN]
The IC50 of the first is 2.5-fold lower: 4 nM for the first, 9.9 nM for the second. The first is the more potent here.
